pIC50: −log10 of the molar value.
Tested on: HeLa
Experiment: Antiproliferative activity against human HeLa cells assessed as inhibition of cell growth incubated for 24 hrs by MTT assay
Format: functional, cell-based
In short: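 Cells kept in DMEM with 10% FBS and 1% antibiotic-antimycotic at 37 °C and 5% CO2. Seeded at 8 × 10^3 cells per 100 μL and left 24 h, then exposed 24 h to 5, 10, 20, 50 or 100 μM. MTT at 0.5 mg/mL in HBSS was added for 2–4 h at 37 °C in the dark. Formazan was dissolved in DMSO, A570 was read, and IC50 was derived.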

Q: How did the pIC50 turn out when `C[C@@H](C[C@@H](O)[C@@H](O)C(C)(C)O)[C@@H]1CC[C@]2(C)C3=CC[C@H]4C(C)(C)C(=O)CC[C@]4(C)[C@H]3CC[C@@]12C` was run?
A: Its pIC50 is 4.29.

From ChEMBL document CHEMBL6083205, “A comprehensive apoptotic assessment of niloticin in cervical cancer cells: a tirucallane-type triterpenoid from Aphanamixis polystachya (Wall.) Parker” (RSC Med Chem, 2024)
